Data from ChEMBL document CHEMBL4613270, “Structure-Activity Relationship Study Enables the Discovery of a Novel Berberine Analogue as the RXRα Activator to Inhibit Colon Cancer” (J Med Chem, 2020).
Activity calls are given as the source filed them. The calls are words filed in the database; no cut-off is given here.

Assays:
SW-620 [1] = assay: Inhibition of cell proliferation of human SW620 cells incubated for 15 hrs by MTT assay; type: functional, cell-based; details: SW-620, 15 h
How it was run: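 Cells plated at 1×10⁴ per well, incubated overnight at 37 °C, then exposed to a concentration series for 15 h. MTT (5 mg/mL stock) added for 4 h at 37 °C. Formazan dissolved in DMSO and absorbance read at 570 nm. IC50 derived from the dose-response curve.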

[2] = target: T1, Retinoic acid receptor RXR-alpha (Homo sapiens) (UniProt P19793); assay: Activation of RXRalpha in human SW620 cells assessed as […] crease in p21 (WAF1/CIP1) mRNA expression at 40 to 80 uM incubated for 15 hrs by real-time PCR analysis; type: cell-based; details: SW-620
T1 sequence (whole entry): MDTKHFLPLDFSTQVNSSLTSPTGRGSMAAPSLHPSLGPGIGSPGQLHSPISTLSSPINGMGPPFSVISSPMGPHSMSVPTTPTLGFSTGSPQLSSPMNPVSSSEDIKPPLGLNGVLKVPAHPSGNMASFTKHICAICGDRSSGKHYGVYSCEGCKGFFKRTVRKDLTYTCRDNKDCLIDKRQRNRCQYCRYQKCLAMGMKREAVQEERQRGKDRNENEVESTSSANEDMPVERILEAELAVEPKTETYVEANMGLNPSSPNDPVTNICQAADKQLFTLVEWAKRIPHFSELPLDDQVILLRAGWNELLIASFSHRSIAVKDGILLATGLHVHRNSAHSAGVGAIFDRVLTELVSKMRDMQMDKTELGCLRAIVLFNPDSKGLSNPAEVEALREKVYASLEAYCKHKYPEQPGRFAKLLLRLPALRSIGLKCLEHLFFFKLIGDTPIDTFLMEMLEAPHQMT

[3] = target: T1, Retinoic acid receptor RXR-alpha (Homo sapiens); assay: Activation of RXRalpha in human HCT116 cells assessed as reduction in c-Myc protein expression at 30 to 60 uM incubated for 15 hrs by Western blot analysis; type: cell-based; details: HCT-116
[4] = target: T1, Retinoic acid receptor RXR-alpha (Homo sapiens); assay: Activation of RXRalpha in human HCT116 cells assessed as induction of beta-catenin protein degradation at 30 to 60 uM incubated for 15 hrs by Western blot analysis; type: cell-based; details: HCT-116
[5] = target: T1, Retinoic acid receptor RXR-alpha (Homo sapiens); assay: Activation of RXRalpha in human KM12C cells assessed as reduction in Cdc2 mRNA expression at 25 to 50 uM incubated for 15 hrs by real-time PCR analysis; type: cell-based
[6] = target: T1, Retinoic acid receptor RXR-alpha (Homo sapiens); assay: Activation of RXRalpha in human SW620 cells assessed as induction of beta-catenin protein degradation at 40 to 80 uM incubated for 15 hrs by Western blot analysis; type: cell-based; details: SW-620
[7] = target: T1, Retinoic acid receptor RXR-alpha (Homo sapiens); assay: Activation of RXRalpha in human KM12C cells assessed as induction of beta-catenin protein degradation at 25 to 50 uM incubated for 15 hrs by Western blot analysis; type: cell-based
KM12C [8] = assay: Activation of RXRalpha R371S mutant LBD (unknown origin) expressed in human KM12C cells at 50 uM incubated for 15 hrs by luciferase reporter gene assay; type: cell-based
How it was run: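 KM12C cells co-transfected with pG5luc and pBIND-RXRα-LBD (wild type or mutants) using Lipofectamine 2000. Twenty hours after transfection, compound added at 50 μM for 15 h. Cells lysed in passive lysis buffer (4 °C, 1 h), then firefly and Renilla luciferase read by dual-luciferase assay. Basal level normalized to 1.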

[9] = target: T1, Retinoic acid receptor RXR-alpha (Homo sapiens); assay: Activation of RXRalpha in human HCT116 cells assessed as reduction in Cdc2 mRNA expression at 30 to 60 uM incubated for 15 hrs by real-time PCR analysis; type: cell-based; details: HCT-116
[10] = target: T1, Retinoic acid receptor RXR-alpha (Homo sapiens); assay: In-vivo activation of RXRalpha in BALB/c mouse xenografted with human KM12C cells assessed as reduction in c-Myc mRNA expression at 100 mg/kg, ig dosed daily for 15 days by real-time PCR analysis; type: functional, organism-based
How it was run: (§1)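 KM12C cells (1×10^6 per mouse in 100 μL HBSS) injected subcutaneously into both flanks of nude mice; after seven days, randomized to three groups, dosed intragastrically once daily for 15 days with vehicle (CMC-Na) or 100 mg/kg compound; mice euthanized and tumors removed for analysis.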

[11] = target: T1, Retinoic acid receptor RXR-alpha (Homo sapiens); assay: Activation of RXRalpha in human SW620 cells assessed as reduction in c-Myc mRNA expression at 40 to 80 uM incubated for 15 hrs by real-time PCR analysis; type: cell-based; details: SW-620
[12] = target: T1, Retinoic acid receptor RXR-alpha (Homo sapiens); assay: In-vivo activation of RXRalpha in BALB/c mouse xenografted with human KM12C cells assessed as induction of beta-catenin protein degradation at 100 mg/kg, ig dosed daily for 15 days by immunohistochemistry analysis; type: functional, organism-based; how it was run: as §1
SW-620 [13] = assay: Inhibition of cell proliferation of human SW620 cells at 40 to 80 uM incubated for 15 hrs by EdU assay; type: functional, cell-based
How it was run: (§2)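 Colon cancer cells treated for 15 h. Proliferation measured in 96-well plates using an EdU incorporation kit, with cells examined under a fluorescence microscope.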

[14] = target: T1, Retinoic acid receptor RXR-alpha (Homo sapiens); assay: Activation of RXRalpha in human SW620 cells assessed as […] in PCNA protein expression at 40 to 80 uM incubated for 15 hrs by Western blot analysis; type: cell-based; details: SW-620
HCT-116 = assay: Inhibition of cell proliferation of human HCT116 cells at 30 to 60 uM incubated for 15 hrs by EdU assay; type: functional, cell-based; how it was run: as §2
[15] = target: T1, Retinoic acid receptor RXR-alpha (Homo sapiens); assay: Activation of RXRalpha in human KM12C cells assessed as reduction in Cdc2 mRNA expression at 25 to 50 uM incubated for 15 hrs in presence of RXRalpha shRNA by real-time PCR analysis; type: cell-based
[16] = target: T1, Retinoic acid receptor RXR-alpha (Homo sapiens); assay: Activation of RXRalpha in human HCT116 cells assessed as […] protein expression at 30 to 60 uM incubated for 15 hrs by Western blot analysis; type: cell-based; details: HCT-116
KM12C [17] = assay: Inhibition of cell proliferation of human KM12C cells up to 100 uM in presence of RXRalpha shRNA incubated for 15 hrs by MTT assay; type: functional, cell-based
How it was run: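 KM12C cells were transfected with control or RXRα-targeting shRNA, seeded at 1×10^4 cells/well and incubated overnight at 37 °C. Compound was then added for 15 h. MTT (5 mg/mL stock) was incubated 4 h at 37 °C, formazan dissolved in DMSO, and absorbance read at 570 nm.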

[18] = target: T1, Retinoic acid receptor RXR-alpha (Homo sapiens); assay: Activation of RXRalpha in human KM12C cells assessed as reduction in c-Myc protein expression at 25 to 50 uM incubated for 15 hrs in presence of RXRalpha shRNA by Western blot analysis; type: cell-based
[19] = Hepatotoxicity in BALB/c mouse xenografted with human KM12C cells assessed as induction of hepatomegaly by measuring body weight ratio at 100 mg/kg, ig dosed daily for 15 days; type: toxicity, organism-based; details: in vivo, po, 360 h
[20] = target: T1, Retinoic acid receptor RXR-alpha (Homo sapiens); assay: Activation of RXRalpha in human SW620 cells assessed as increase transactivational activity on RXRE at 40 to 80 uM incubated for 15 hrs by luciferase reporter gene assay; type: cell-based; details: SW-620
How it was run: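 Endogenous RXRα transactivation on an RXRE luciferase reporter, lipofection-transfected; compound added 20 h post-transfection for 15 h; lysis in passive lysis buffer at 4 °C, 1 h; firefly and Renilla luciferase activities read by dual-luciferase assay.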

COc1ccc2cc3[n+](cc2c1OC)CCc1cc2c(cc1-3)OCO2.[Cl-] [BERBERINE CHLORIDE]
IC50 (SW-620 [1]): 126 µM | Activity [2]: Active | Activity [3]: Active | Activity [4]: Active | Activity [5]: Active | Activity [6]: Active | Activity [7]: Active | Activity (KM12C [8]): inactive | Activity [9]: Active | Activity [10]: Active | Activity [11]: Active | Activity [12]: Active

COc1ccc2c(c1)CC[n+]1cc3c(OC)cccc3cc1-2.[Cl-]
inhibition (SW-620 [13]): Active | Activity [14]: Active | IC50 (SW-620 [1]): 36.2 µM | Activity [2]: Active | inhibition (HCT-116): Active | Activity [3]: Active | Activity [4]: Active | Activity [5]: Active | Activity [15]: inactive | Activity [6]: Active | Activity [16]: Active | Activity [7]: Active | inhibition (KM12C [17]): inactive | Activity (KM12C [8]): inactive | Activity [18]: inactive | Activity [9]: Active | Activity [19]: Non-Toxic | Activity [20]: Active | Activity [10]: Active | Activity [11]: Active | Activity [12]: Active
